Data on 22 molecules can be found in ChEMBL document CHEMBL3994631, “Design, synthesis, structure-activity relationship and mechanism of action studies of a series of 4-chloro-1-phthalazinyl hydrazones as a potent agent against Leishmania braziliensis” (Eur J Med Chem, 2017).

Active and inactive are the calls of the source. The calls are words filed in the database; no cut-off is given here. Some results are limits rather than exact numbers.

The subject of data set [1] is Leishmania braziliensis. The experiment in a line: Antileishmanial activity against Leishmania braziliensis MHOM/CO/87/UA301 promastigote forms isolated from infected Balb/c mouse assessed as parasite growth inhibition at 20 uM after 96 hrs by MTT assay relative to control. It is filed as functional. As to conditions: MHOM/CO/87/UA301, 96 h, read-out: GI. The essentials: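 Promastigotes in LIT + 10% FBS at 2x10^6/mL exposed to a single 20 μM concentration for 96 h at 29 °C. MTT (1 mg/mL) added for 4 h in darkness, cells lysed with acidic isopropanol, read at 570 nm. Inhibition relative to untreated parasites; means of three independent experiments.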

In data set [2] the test system is Leishmania braziliensis. The experiment in a line: Antileishmanial activity against Leishmania braziliensis MHOM/CO/87/UA301 promastigote forms isolated from infected Balb/c mouse by neubauer chamber method. It is filed as functional. The essentials: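 Promastigotes seeded at 1x10^6/mL in LIT medium at 29 °C with 0.1–10 μM compound. Growth followed daily by Neubauer chamber counting; three independent experiments per concentration. EC50 obtained by nonlinear regression of concentration–response data.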

The subject of data set [3] is Leishmania braziliensis. The experiment in a line: Inhibition of DHFR in Leishmania braziliensis MHOM/CO/87/UA301 promastigote forms assessed as growth inhibition at 2 uM after 72 hrs in presence of folinic acid by neubauer chamber method.
Data set [4] can be described thus: Cytotoxicity against mouse BMDM assessed as reduction in cell viability after 48 hrs by MTT assay. Format: cell-based. As to conditions: bone marrow-derived macrophages (BMDM), read-out: LC50. The essentials:
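Mouse bone-marrow macrophages (BMDM) were differentiated in L-929 conditioned medium and kept at 37 °C, 5% CO2, 90% humidity. Cells at 5×10^4 cells/mL were exposed to compounds at 10 to 100 µM for 48 h. Read-out was MTT reduction as a percentage of control cells. LC50 is the mean of three independent experiments.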
In general terms: Formazan colour is commonly taken as a measure of viable cells.

The test system of data set [5] is Leishmania braziliensis. The experiment in a line: Antileishmanial activity against Leishmania braziliensis MHOM/CO/87/UA301 promastigote forms isolated from infected Balb/c mouse assessed as induction of oxidative stress by measuring reduction in mitochondrial dehydrogenase activity at 20 uM after 30 to 180 mins by MTT assay. It is filed as functional. The gist of the method:
(§1)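 10^6 promastigotes in 500 μL per well treated with 20 μM compound at 28 °C, with untreated wells for each time point; sampled between 30 and 180 min. Cells counted, then MTT added (50 μL of 5 mg/mL in PBS) for 4 h. Stopped with acidic isopropanol, read at 570 nm. Pmdh (%) taken relative to untreated parasites as 100%; triplicate.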

For data set [6], the system named is Leishmania braziliensis. The experiment in a line: Inhibition of DHFR in Leishmania braziliensis MHOM/CO/87/UA301 promastigote forms assessed as growth inhibition at 10 uM after 72 hrs in presence of folinic acid by neubauer chamber method.
Data set [7] has as its system Leishmania braziliensis. Nature of the data set: Potency index, ratio of miltefosine EC50 to compound EC50 for Leishmania braziliensis MHOM/CO/87/UA301 promastigote forms isolated from infected Balb/c mouse. It is filed as functional.
The subject of data set [8] is Leishmania braziliensis. The experiment in a line: Antileishmanial activity against Leishmania braziliensis MHOM/CO/87/UA301 amastigote forms infected in mouse BMDM after 96 hrs by Giemsa staining based assay. It is filed as functional. The conditions noted are these: MHOM/CO/87/UA301, BMDM. The essentials: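 BMDM mixed 1:10 with L. braziliensis promastigotes in DMEM + 10% FBS on glass coverslips, 18 h at 37 °C, 5% CO2. Medium then replaced with medium containing compound and incubated 96 h under the same conditions. Giemsa-stained macrophages counted for % total and % infected macrophages and amastigotes per macrophage; triplicate.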

A short description of data set [9]: Selectivity index, ratio of LC50 for mouse BMDM to EC50 for Leishmania braziliensis MHOM/CO/87/UA301 amastigote forms infected in mouse BMDM.
The test system of data set [10] is Leishmania braziliensis. Nature of the data set: Ratio of EC50 for Leishmania braziliensis MHOM/CO/87/UA301 amastigote forms infected in mouse BMDM to EC50 for Leishmania braziliensis MHOM/CO/87/UA301 promastigote forms. Format: functional.
For data set [11], the system named is Leishmania braziliensis. The experiment in a line: Antileishmanial activity against Leishmania braziliensis MHOM/CO/87/UA301 amastigote forms infected in mouse BMDM assessed as induction of nitrite production after 48 hrs by Griess assay. Format: functional. The essentials: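 Macrophages infected with L. braziliensis were incubated 48 h with compound at 0.08, 0.80 and 8.0 μM. Controls: untreated infected and uninfected macrophages, three wells each. Nitrite in supernatants measured by Griess reaction against a sodium nitrite standard (detection limit 1.56 μM). Triplicate; expressed as % of untreated infected macrophages.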

Data set [12] relates to Leishmania braziliensis. The experiment in a line: Antileishmanial activity against Leishmania braziliensis MHOM/CO/87/UA301 promastigote forms isolated from infected Balb/c mouse assessed as induction of oxidative stress by measuring reduction in mitochondrial dehydrogenase activity at 20 uM by MTT assay. It is filed as functional. As to conditions: TDE = time-dependent effect. The essentials: as §1

Data set [13] concerns Leishmania braziliensis. The experiment in a line: Cytotoxicity against Leishmania braziliensis MHOM/CO/87/UA301 promastigote forms assessed as cell death at 20 uM after 30 mins by MTT assay. As to conditions: 0.5 h. The essentials: as §1
Data set [14] concerns Leishmania braziliensis. The experiment in a line: Inhibition of CuZn-SOD in Leishmania braziliensis MHOM/CO/87/UA301 promastigote forms assessed as reduction in superoxide level at 0.012 to 1.2 uM after 30 mins by spectrophotometric based xanthine oxidase coupled enzyme assay. The gist of the method:
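Promastigotes (4 million in 500 μL) treated at 0.012, 0.12 and 1.2 μM, then pelleted. Sonicated in STE buffer pH 7.8 and centrifuged; protein measured by Bradford. SOD activity read as NBT reduction by superoxide from xanthine/xanthine oxidase (8.4 U) with EDTA, Na2CO3 and albumin. 30 min at 27 °C, CuCl2 added, A595 measured; controls without xanthine oxidase; triplicate.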

Data set [15] deals with Leishmania braziliensis. The experiment in a line: Inhibition of DHFR in Leishmania braziliensis MHOM/CO/87/UA301 promastigote forms assessed as growth inhibition at 0.5 uM after 72 hrs in presence of folinic acid by neubauer chamber method.

In the case of `C/C(=N\Nc1nnc(Cl)c2ccccc12)c1ccccc1`, the inhibition of growth at 20 µM in the data set on Leishmania braziliensis [1] was 37%. The concentration giving a half-maximal response (EC50) in the data set on Leishmania braziliensis [2] was more than 20 µM.

Take `Clc1nnc(N/N=C/c2ccco2)c2ccccc12`: the inhibition of growth at 20 µM with Leishmania braziliensis [1] lay in the range of 40.9 to 59.1%. The molecule also displayed a concentration for a half-maximal effect (EC50) with Leishmania braziliensis [2] not below 20 µM.

In the case of `Clc1nnc(NN=Cc2ccc(Br)cc2)c2ccccc12`, in the data set on Leishmania braziliensis [1], the inhibition of growth at 20 µM worked out at 17.2%. This molecule also registered a concentration for a half-maximal effect (EC50) with Leishmania braziliensis [2] of more than 20 µM.

`C/C(=N\Nc1nnc(Cl)c2ccccc12)c1ccc(O)cc1`: in the data set on Leishmania braziliensis [1], the inhibition of growth at 20 µM amounted to 22.9%. In addition, the EC50 in the data set with Leishmania braziliensis [2] was more than 20 µM.

With `C/C(=N\Nc1nnc(Cl)c2ccccc12)c1ccc([N+](=O)[O-])cc1`, in the data set on Leishmania braziliensis [1], the inhibition of growth at 20 µM was 19.1%. Also, the concentration for a half-maximal effect (EC50) in the data set with Leishmania braziliensis [2] was more than 20 µM.

Consider `Clc1nnc(N/N=C/c2ccccc2)c2ccccc12`, for which the inhibition of growth at 20 µM with Leishmania braziliensis [1] is 8.46%. In addition, the 50% effective concentration (EC50) in the data set on Leishmania braziliensis [2] is more than 20 µM.

Regarding `O=[N+]([O-])c1ccc(C=NNc2nnc(Cl)c3ccccc23)cc1`, the inhibition of growth at 20 µM with Leishmania braziliensis [1] was in the range of 41.9 to 58.1%. This molecule also displayed an EC50 in the data set with Leishmania braziliensis [2] of less than 20 µM.

Consider `CN(Cc1cnc2nc(N)nc(N)c2n1)c1ccc(C(=O)N[C@@H](CCC(=O)O)C(=O)O)cc1`, for which the inhibition result in the data set with Leishmania braziliensis [3] is “Active”.

`COc1cc([N+](=O)[O-])ccc1/C=N/Nc1nnc(Cl)c2ccccc12`: the inhibition of growth at 20 µM in the data set with Leishmania braziliensis [1] turned out to be 11.9%. In the data set with Leishmania braziliensis [2], this molecule came in with an EC50 of more than 20 µM.

Turning to `Clc1ccc(C=NNc2nnc(Cl)c3ccccc23)cc1`, the inhibition of growth at 20 µM in the data set with Leishmania braziliensis [1] turned out to be 16.8%. In the data set with Leishmania braziliensis [2], this molecule yielded a concentration for a half-maximal effect (EC50) of more than 20 µM.

For `Clc1nnc(N/N=C/c2cccc(Br)c2)c2ccccc12`, the inhibition of growth at 20 µM in the data set with Leishmania braziliensis [1] was 5.89%. This molecule returned an EC50 in the data set on Leishmania braziliensis [2] of more than 20 µM.

Consider `O=[N+]([O-])c1cccc(/C=N/Nc2nnc(Cl)c3ccccc23)c1`, for which the inhibition of growth at 20 µM in the data set on Leishmania braziliensis [1] was 10.6%. This molecule yielded a concentration for a half-maximal effect (EC50) in the data set with Leishmania braziliensis [2] of more than 20 µM.

Regarding `Fc1ccc(/C=N/Nc2nnc(Cl)c3ccccc23)cc1`, in the data set on Leishmania braziliensis [1], the inhibition of growth at 20 µM was found to be 17.8%. For the same molecule, in the data set with Leishmania braziliensis [2], the EC50 was more than 20 µM.

Take `C/C(=N\Nc1nnc(Cl)c2ccccc12)c1ccc(Br)cc1`: in the data set on Leishmania braziliensis [1], the inhibition of growth at 20 µM amounted to 10.6%. In the data set on Leishmania braziliensis [2], this molecule came in with a 50% effective concentration (EC50) of more than 20 µM.

On to `C/C(=N\Nc1nnc(Cl)c2ccccc12)c1cc(Cl)ccc1Cl`, for which, in the data set on Leishmania braziliensis [1], the inhibition of growth at 20 µM was determined as 20%. The same molecule had a concentration for a half-maximal effect (EC50) with Leishmania braziliensis [2] of more than 20 µM.

In the case of `CCCCCCCCCCCCCCCCOP(=O)([O-])OCC[N+](C)(C)C` [MILTEFOSINE], the inhibition of growth at 20 µM in the data set on Leishmania braziliensis [1] was found to be 67.8%. In the data set with Leishmania braziliensis [2], this molecule displayed an EC50 of 20 to 25 µM. For the same molecule, the CC50 at 48 h in [4] was determined as 125 µM. In the data set on Leishmania braziliensis [5], the outcome was inactive. For the same molecule, the inhibition result in the data set on Leishmania braziliensis [6] was “inactive”.

In the case of `C/C(=N\Nc1nnc(Cl)c2ccccc12)c1ccc(Cl)cc1Cl`, the inhibition of growth at 20 µM in the data set with Leishmania braziliensis [1] worked out at 37.5%. This molecule also had an EC50 in the data set on Leishmania braziliensis [2] of more than 20 µM.

With `O=[N+]([O-])c1ccc(C=NNc2nnc(Cl)c3ccccc23)s1`, in the data set on Leishmania braziliensis [1], the inhibition of growth at 20 µM lay within 11.5 to 88.5%. In addition, the concentration for a half-maximal effect (EC50) in the data set on Leishmania braziliensis [2] was 3.2 µM. Further, in data set [4], the CC50 at 48 h was less than 10 µM. Besides, the “Ratio EC50” value in the data set on Leishmania braziliensis [7] is recorded as 8.

Take `O=[N+]([O-])c1ccc(C=NNc2nnc(Cl)c3ccccc23)o1`: the inhibition of growth at 20 µM in the data set with Leishmania braziliensis [1] was in the range of 13.5 to 86.5%. Further, the EC50 is 0.12 µM with Leishmania braziliensis [2] and 590 nM with Leishmania braziliensis [8]. Besides, in [4], the CC50 at 48 h came to 14 µM. Moreover, the “Selectivity Index” value in [9] came to 23.7. For the same molecule, the “Ratio EC50” value with Leishmania braziliensis [10] is reported as 4.9; in the data set on Leishmania braziliensis [7] it was 208. For the same molecule, the Activity entry is “Dose-dependent effect” with Leishmania braziliensis [11], “Tde” with Leishmania braziliensis [12] and “Non-Toxic” with Leishmania braziliensis [13]. The inhibition entry with Leishmania braziliensis [14] and in the data set on Leishmania braziliensis [15] was “inactive” in each case.

On to `C/C(=N\Nc1nnc(Cl)c2ccccc12)c1cccc([N+](=O)[O-])c1`, for which, in the data set on Leishmania braziliensis [1], the inhibition of growth at 20 µM was 9.46%. This molecule came in with an EC50 with Leishmania braziliensis [2] of more than 20 µM.

Regarding `Clc1cccc(/C=N/Nc2nnc(Cl)c3ccccc23)c1`, the inhibition of growth at 20 µM in the data set on Leishmania braziliensis [1] turned out to be 7.03%. Further, in the data set on Leishmania braziliensis [2], the EC50 is more than 20 µM.

`Oc1ccccc1/C=N\Nc1nnc(Cl)c2ccccc12`: the inhibition of growth at 20 µM in the data set with Leishmania braziliensis [1] fell in the range of 33.9 to 64.2%. Also, the EC50 in the data set with Leishmania braziliensis [2] is more than 20 µM.

The term EC50 denotes the concentration at which the effect is half-maximal. Higher therefore signals weaker potency.
